Assay results: ChEMBL document CHEMBL1649255, “Impact of novel human immunodeficiency virus type 1 reverse transcriptase mutations P119S and T165A on 4'-ethynylthymidine analog resistance profile” (Antimicrob Agents Chemother, 2009)

What was measured:
[1] = tested on: Cc1cn([C@H]2C[C@H](O)[C@@H](COP(=O)(O)OP(=O)(O)OP(=O)(O)O)O2)c(=O)[nH]c1=O; experiment: Activity of HIV1 Reverse transcriptase T165A/M184V mutant; conditions: Human immunodeficiency virus 1
[2] = tested on: Cc1cn([C@H]2C[C@H](O)[C@@H](COP(=O)(O)OP(=O)(O)OP(=O)(O)O)O2)c(=O)[nH]c1=O; experiment: Ratio of Kcat to Km for HIV1 Reverse transcriptase T165A/M184V mutant; conditions: Human immunodeficiency virus 1
[3] = tested on: Cc1cn([C@H]2C[C@H](O)[C@@H](COP(=O)(O)OP(=O)(O)OP(=O)(O)O)O2)c(=O)[nH]c1=O; experiment: Activity of HIV1 Reverse transcriptase P119S/M184V mutant; conditions: Human immunodeficiency virus 1
[4] = tested on: Cc1cn([C@H]2C[C@H](O)[C@@H](COP(=O)(O)OP(=O)(O)OP(=O)(O)O)O2)c(=O)[nH]c1=O; experiment: Ratio of Kcat to Km for HIV1 Reverse transcriptase P119S/M184V mutant; conditions: Human immunodeficiency virus 1
[5] = tested on: Human immunodeficiency virus 1; experiment: Antiviral activity against wild-type HIV1 pNL4-3 infected in TZM-bl cells by luciferase assay; type: functional, organism-based; conditions: Human immunodeficiency virus 1, pNL4-3, TZM-bl
Outline: (§1)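 TZM-bl cells (LTR-driven luciferase reporter) at 5 × 10^4 per well in RPMI 1640 with 10% dialyzed FBS. They were preincubated 16 h at 37°C with a range of 4′-Ed4T, d4T, 3TC or AZT, then infected with NL4-3-derived clones at MOI 0.01. After 72 h, lysates were read for luciferase, with uninfected background subtracted. EC50 is from % of no-drug signal, reported as mean ± SD of three experiments.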

[6] = tested on: Human immunodeficiency virus 1; experiment: Antiviral activity against HIV1 pNL4-3 harboring Reverse transcriptase P119S mutant gene infected in TZM-bl cells after 72 hrs by luciferase assay; type: functional, organism-based; conditions: Human immunodeficiency virus 1, pNL4-3, TZM-bl; outline: as §1
[7] = tested on: Human immunodeficiency virus 1; experiment: Antiviral activity against HIV1 pNL4-3 harboring Reverse transcriptase T165A mutant gene infected in TZM-bl cells after 72 hrs by luciferase assay; type: functional, organism-based; conditions: Human immunodeficiency virus 1, pNL4-3, TZM-bl; outline: as §1
[8] = tested on: Human immunodeficiency virus 1; experiment: Antiviral activity against HIV1 pNL4-3 harboring Reverse transcriptase M184V mutant gene infected in TZM-bl cells after 72 hrs by luciferase assay; type: functional, organism-based; conditions: Human immunodeficiency virus 1, pNL4-3, TZM-bl; outline: as §1
[9] = tested on: Human immunodeficiency virus 1; experiment: Antiviral activity against HIV1 pNL4-3 harboring Reverse transcriptase P119S/T165A mutant gene infected in TZM-bl cells after 72 hrs by luciferase assay; type: functional, organism-based; conditions: Human immunodeficiency virus 1, pNL4-3, TZM-bl; outline: as §1
[10] = tested on: Human immunodeficiency virus 1; experiment: Antiviral activity against HIV1 pNL4-3 harboring Reverse transcriptase P119S/M184V mutant gene infected in TZM-bl cells after 72 hrs by luciferase assay; type: functional, organism-based; conditions: Human immunodeficiency virus 1, pNL4-3, TZM-bl; outline: as §1
[11] = tested on: Human immunodeficiency virus 1; experiment: Antiviral activity against HIV1 pNL4-3 harboring Reverse transcriptase T165A/M184V mutant gene infected in TZM-bl cells after 72 hrs by luciferase assay; type: functional, organism-based; conditions: Human immunodeficiency virus 1, pNL4-3, TZM-bl; outline: as §1
[12] = tested on: Human immunodeficiency virus 1; experiment: Antiviral activity against HIV1 pNL4-3 harboring Reverse transcriptase P119S/T165A/M184V mutant gene infected in TZM-bl cells after 72 hrs by luciferase assay; type: functional, organism-based; conditions: Human immunodeficiency virus 1, pNL4-3, TZM-bl; outline: as §1
[13] = tested on: Human immunodeficiency virus 1; experiment: Antiviral activity against HIV1 pNL4-3 harboring chimeric pTKD infected in TZM-bl cells after 72 hrs by luciferase assay; type: functional, organism-based; conditions: Human immunodeficiency virus 1, pNL4-3, TZM-bl; outline: as §1
[14] = tested on: Cc1cn([C@H]2C[C@H](O)[C@@H](COP(=O)(O)OP(=O)(O)OP(=O)(O)O)O2)c(=O)[nH]c1=O; experiment: Activity of HIV1 Reverse transcriptase P119S/T165A mutant; conditions: Human immunodeficiency virus 1
[15] = tested on: Cc1cn([C@H]2C[C@H](O)[C@@H](COP(=O)(O)OP(=O)(O)OP(=O)(O)O)O2)c(=O)[nH]c1=O; experiment: Ratio of Kcat to Km for HIV1 Reverse transcriptase P119S/T165A mutant; conditions: Human immunodeficiency virus 1
[16] = tested on: Cc1cn([C@H]2C[C@H](O)[C@@H](COP(=O)(O)OP(=O)(O)OP(=O)(O)O)O2)c(=O)[nH]c1=O; experiment: Activity of HIV1 Reverse transcriptase P119S mutant; conditions: Human immunodeficiency virus 1
[17] = tested on: Cc1cn([C@H]2C[C@H](O)[C@@H](COP(=O)(O)OP(=O)(O)OP(=O)(O)O)O2)c(=O)[nH]c1=O; experiment: Ratio of Kcat to Km for HIV1 Reverse transcriptase P119S mutant; conditions: Human immunodeficiency virus 1
[18] = target: Human immunodeficiency virus type 1 reverse transcriptase (Human immunodeficiency virus 1, UniProt Q72547); experiment: Inhibition of wild-type HIV1 Reverse transcriptase
Outline: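 Same steady-state dTTP incorporation reaction: 250 nM DNA 23-mer/RNA 36-mer primer/template, 2.5 nM RT, Tris-HCl pH 8.0/NaCl/MgCl2/DTT/BSA buffer, 37°C. The analog triphosphate inhibitor was added at various concentrations. Apparent dTTP Km was measured at each inhibitor level to derive Ki, and Ki/Km(dTTP) was used as an inhibition-efficiency index.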

[19] = target: Human immunodeficiency virus type 1 reverse transcriptase (Human immunodeficiency virus 1, UniProt Q72547, P119S); experiment: Inhibition of HIV1 Reverse transcriptase P119S mutant
Outline: (§2)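 Steady-state inhibition of dTTP incorporation used 2.5 nM wild-type or mutant RT and 250 nM DNA/RNA 23-mer/36-mer primer/template. Apparent dTTP Km was measured across varied 4′-Ed4TTP or d4TTP to give Ki. Ki/Km(dTTP) served as the inhibition index.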

[20] = target: Human immunodeficiency virus type 1 reverse transcriptase (Human immunodeficiency virus 1, UniProt Q72547, T165A); experiment: Inhibition of HIV1 Reverse transcriptase T165A mutant; outline: as §2
[21] = target: Human immunodeficiency virus type 1 reverse transcriptase (Human immunodeficiency virus 1, UniProt Q72547, M184V); experiment: Inhibition of HIV1 Reverse transcriptase M184V mutant; outline: as §2
[22] = target: Human immunodeficiency virus type 1 reverse transcriptase (Human immunodeficiency virus 1, UniProt Q72547, P119S/T165A); experiment: Inhibition of HIV1 Reverse transcriptase P119S/T165A mutant; outline: as §2
[23] = target: Human immunodeficiency virus type 1 reverse transcriptase (Human immunodeficiency virus 1, UniProt Q72547, M184V/P119S); experiment: Inhibition of HIV1 Reverse transcriptase P119S/M184V mutant; outline: as §2
[24] = target: Human immunodeficiency virus type 1 reverse transcriptase (Human immunodeficiency virus 1, UniProt Q72547, M184V/T165A); experiment: Inhibition of HIV1 Reverse transcriptase T165A/M184V mutant; outline: as §2
[25] = target: Human immunodeficiency virus type 1 reverse transcriptase (Human immunodeficiency virus 1, UniProt Q72547, M184V/P119S/T165A); experiment: Inhibition of HIV1 Reverse transcriptase P119S/T165A/M184V mutant; outline: as §2
[26] = target: Human immunodeficiency virus type 1 reverse transcriptase (Human immunodeficiency virus 1) (UniProt Q72547); experiment: Ratio of Ki to Km for wild-type HIV1 Reverse transcriptase; outline: as §2
[27] = tested on: Human immunodeficiency virus type 1 reverse transcriptase (Human immunodeficiency virus 1), Q72547 [P119S]; experiment: Ratio of Ki to Km for HIV1 Reverse transcriptase P119S mutant; outline: as §2
[28] = tested on: Human immunodeficiency virus type 1 reverse transcriptase (Human immunodeficiency virus 1), Q72547 [T165A]; experiment: Ratio of Ki to Km for HIV1 Reverse transcriptase T165A mutant; outline: as §2
[29] = tested on: Human immunodeficiency virus type 1 reverse transcriptase (Human immunodeficiency virus 1), Q72547 [M184V]; experiment: Ratio of Ki to Km for HIV1 Reverse transcriptase M184V mutant; outline: as §2
[30] = tested on: Human immunodeficiency virus type 1 reverse transcriptase (Human immunodeficiency virus 1), Q72547 [P119S,T165A]; experiment: Ratio of Ki to Km for HIV1 Reverse transcriptase P119S/T165A mutant; outline: as §2
[31] = tested on: Human immunodeficiency virus type 1 reverse transcriptase (Human immunodeficiency virus 1), Q72547 [P119S,M184V]; experiment: Ratio of Ki to Km for HIV1 Reverse transcriptase P119S/M184V mutant; outline: as §2
[32] = tested on: Human immunodeficiency virus type 1 reverse transcriptase (Human immunodeficiency virus 1), Q72547 [T165A,M184V]; experiment: Ratio of Ki to Km for HIV1 Reverse transcriptase T165A/M184V mutant; outline: as §2
[33] = tested on: Human immunodeficiency virus type 1 reverse transcriptase (Human immunodeficiency virus 1), Q72547 [P119S,T165A,M184V]; experiment: Ratio of Ki to Km for HIV1 Reverse transcriptase P119S/T165A/M184V mutant; outline: as §2

Molecule: Human immunodeficiency virus type 1 reverse transcriptase (Human immunodeficiency virus 1) (from UniProt Q72547) T165A,M184V
- kcat [1]: 1.4 ×10⁻⁵ /s
- kcat/Km (10'-2/microM/s) [2]: 1.3

Molecule: Human immunodeficiency virus type 1 reverse transcriptase (Human immunodeficiency virus 1) (from UniProt Q72547) P119S,M184V
- Km [3]: 0.18 µM
- kcat [3]: 4 ×10⁻⁵ /s
- kcat/Km (10'-2/microM/s) [4]: 2.2

Molecule: Cc1cn([C@H]2C[C@H](N=[N+]=[N-])[C@@H](CO)O2)c(=O)[nH]c1=O [ZIDOVUDINE]
- EC50 [5]: 23 nM
- EC50 [6]: 17 nM
- EC50 [7]: 22 nM
- EC50 [8]: 11 nM
- EC50 [9]: 26 nM
- EC50 [10]: 11 nM
- EC50 [11]: 24 nM
- EC50 [12]: 53 nM
- EC50 [13]: 8 nM

Molecule: Human immunodeficiency virus type 1 reverse transcriptase (Human immunodeficiency virus 1) (from UniProt Q72547) P119S,T165A
- Km [14]: 0.07 µM
- kcat [14]: 3.6 ×10⁻⁴ /s
- kcat/Km (10'-2/microM/s) [15]: 5.1

Molecule: Human immunodeficiency virus type 1 reverse transcriptase (Human immunodeficiency virus 1) (from UniProt Q72547) P119S
- Km [16]: 0.13 µM
- kcat [16]: 3.3 ×10⁻⁴ /s
- kcat/Km (10'-2/microM/s) [17]: 2.5

Molecule: C=C[C@@]1(COP(=O)(O)OP(=O)(O)OP(=O)(O)O)C=C[C@H](n2cc(C)c(=O)[nH]c2=O)O1
- Ki [18]: 54 nM
- Ki [19]: 110 nM
- Ki [20]: 80 nM
- Ki [21]: 210 nM
- Ki [22]: 24 nM
- Ki [23]: 640 nM
- Ki [24]: 660 nM
- Ki [25]: 730 nM
- Ki/Km [26]: 0.45
- Ki/Km [27]: 0.85
- Ki/Km [28]: 0.8
- Ki/Km [29]: 1.7
- Ki/Km [30]: 0.34
- Ki/Km [31]: 3.6
- Ki/Km [32]: 6
- Ki/Km [33]: 4.9
